Read-outs that look alike come from different tables or passages of the source.
Legend:
Bla g 4 [1] = biological target: T1, Bla g 4 (Blattella germanica, UniProt P54962); assay: isothermal titration calorimetry; format: binding
How it was run: (§1)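 Bla g 4 binding enthalpy was recorded by ITC at 25°C in 20 mM phosphate buffer, pH 8.0, with 100 μM protein and test amine titrant at 1 mM initial concentration. Supporting 1H-15N HSQC titrations used 0.2 mM 15N-labelled Bla g 4 (M9, 15N ammonium chloride) in 20 mM acetate, pH 4.5, 10% D2O, at 308 K and 800 MHz. Protein:ligand molar ratios were 1:0, 1:0.5, 1:1 and 1:2.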

Bla g 4 [2] = biological target: T1, Bla g 4; assay: isothermal titration calorimetry; format: binding; remark: listed apart in the source
How it was run: as §1

T1 sequence (P54962 7-182): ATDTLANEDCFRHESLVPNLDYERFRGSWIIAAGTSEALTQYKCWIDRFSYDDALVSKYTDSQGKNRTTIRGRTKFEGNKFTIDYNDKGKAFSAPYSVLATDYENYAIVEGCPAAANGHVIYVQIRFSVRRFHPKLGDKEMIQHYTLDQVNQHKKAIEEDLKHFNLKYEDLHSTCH

SMILES	Kd (Bla g 4 [1]) [nM]	Kd (Bla g 4 [2]) [nM]
NC[C@H](O)c1ccc(O)cc1 [octopamine]	185	
NCCc1ccc(O)cc1 [tyramine]		45

Reference: article PMC4097008 (Molecular immunology, 2014)
